Assay results: the array DNA melting data of Ke et al. (doi:10.1101/2024.01.08.574731)

Legend:
[1] = melting temperature; fluorescence melt of hairpins on a sequencing array, two-state fit, raised by 9.35 °C to match UV melts; conditions: sodium 0.088 M
Procedure, shortened: (§1)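 Melting temperature and folding enthalpy were obtained by bootstrapped two-state fitting. Fits used Cy3 fluorescence of library hairpins with annealed Cy3 and quencher oligos on a sequenced MiSeq flow cell, imaged in 50 mM Na-HEPES pH 8.0, 25 mM NaCl in 2.5 °C steps up to 60 °C and normalised to pre-quench Cy3 and control constructs. Four replicates were combined by inverse-variance weighting, and fitted temperatures were raised by 9.35 °C to match UV melts.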

[2] = folding enthalpy; higher = less favourable; fluorescence melt of hairpins on a sequencing array, two-state fit; conditions: sodium 0.088 M
Procedure, shortened: as §1

Sequence | Tm [1] | folding enthalpy [2]
GCAGATTCGAAAGAATGC (((..(((....)))))) | 36.3 °C | -13.9 kcal/mol
GGCACTCGAAAGAGCGCC (((.(((....))).))) | 59.3 °C | -53 kcal/mol
GATCATCGAAATGATC ((((((....)))))) | 44.2 °C | -29 kcal/mol
GATCCTGCAAGGATC ((((((...)))))) | 68.5 °C | -39.6 kcal/mol
GCTAGGCGAAAGCCTGGC ((.((((....)))).)) | 68.2 °C | -21.1 kcal/mol
GTTAGCGCGAAAGCGAAC (((..(((....)))))) | 27.7 °C | -6.83 kcal/mol
GTCAGTCGAAAGACCGAC (((.(((....))).))) | 47.4 °C | -22.1 kcal/mol
GATCACTGCAGTGATC ((((((....)))))) | 61.7 °C | -44.7 kcal/mol
GTTAGACGAAAGTCAAC (((.(((....)))))) | 43 °C | -13.4 kcal/mol
GCGTAATCACGC ((((....)))) | 52.7 °C | -21.9 kcal/mol
GTTGTTGGAAACAGCAAC ((((.((....)).)))) | 45.3 °C | -16.7 kcal/mol
GACTGCGAAAGCAGTGTC ((((((....)))..))) | 58.6 °C | -10.2 kcal/mol
GAGGGAGCGAAAGCTCTC (((..(((....)))))) | 42.8 °C | -9.38 kcal/mol
GATCTTTACAAGATC ((((((...)))))) | 46.4 °C | -33.2 kcal/mol
GGCATGGGAAACCATGTC (.(((((....))))).) | 52.5 °C | -26.6 kcal/mol
GATCTGCTTCAGATC ((((((...)))))) | 48.7 °C | -36.6 kcal/mol
GCGACTCGAAAGAGACGC (((.(((....))).))) | 62.3 °C | -48.5 kcal/mol
GAGCGTGGAAACACGCCC (.(((((....))))).) | 47.9 °C | -7.9 kcal/mol
GTGTAATCGAAAGATCAC (((..(((....)))))) | 33.8 °C | -23.9 kcal/mol
GGTAAGGCGAAAGCCACC (((..(((....)))))) | 43.7 °C | -15.3 kcal/mol
GATCCCCTGGGGATC ((((((...)))))) | 64.8 °C | -32.8 kcal/mol
GATCTGCCGACAGATC ((((((....)))))) | 50.1 °C | -29.7 kcal/mol
CGCGGAGCGGTCCGCG ((((((....)))))) | 50.5 °C | -15.8 kcal/mol

Sequence | Tm [1] | folding enthalpy [2]
GCGGGCCGCCGC ((((....)))) | 61.5 °C | -15.5 kcal/mol
GGTTACGAAAGTAAAACC ((((((....)))..))) | 36.6 °C | -24.3 kcal/mol
GCGAAAATCGC ((((...)))) | 45 °C | -14.1 kcal/mol
GGTCGTCGAAAGACTACC (((.(((....))).))) | 48.6 °C | -30.6 kcal/mol
GCGACCGAAAGGTTCCGC ((((((....)))..))) | 43.5 °C | -18.8 kcal/mol
GGCTATGGAAACATAGTC (.(((((....))))).) | 46.5 °C | -34.7 kcal/mol
GGAGCCTCGAAAGAGTCC (((..(((....)))))) | 25.9 °C | -9.23 kcal/mol
GCTGTTACGAAAGTAAGC (((..(((....)))))) | 37.8 °C | -21.1 kcal/mol
GGATTGGCGAAAGCCTCC (((..(((....)))))) | 35.3 °C | -10.5 kcal/mol
GTACGGTCGAAAGACTAC (((..(((....)))))) | 26.8 °C | -10.6 kcal/mol
GCTATTGGAAACGATAGC (((((.(....).))))) | 44.8 °C | -32.4 kcal/mol
GCAGGTCGAAAGACGTGC (((.(((....))).))) | 62.8 °C | -42.9 kcal/mol
GATCCTTAAAGGATC ((((((...)))))) | 51.7 °C | -33.7 kcal/mol
GTTTGTCGAAAGACAAC (((.(((....)))))) | 47.5 °C | -14.3 kcal/mol
GATCTAAACGTAGATC ((((((....)))))) | 35.8 °C | -28.7 kcal/mol
GAGATGGGAAACCATCTC (((((((....))))))) | 60.3 °C | -39.2 kcal/mol
GACGGTGGAAACACCACC (..((((....))))..) | 35.2 °C | -11.1 kcal/mol
GGCCGAACGAAAGTTGCC (((..(((....)))))) | 38.9 °C | -23.5 kcal/mol
GATCGCTCAGGCGATC ((((((....)))))) | 67.9 °C | -36.1 kcal/mol
GATCGACTAGTCGATC ((((((....)))))) | 63.7 °C | -45.6 kcal/mol
GCTGAGCGAAAGCTCTGC ((.((((....)))).)) | 66.4 °C | -31.6 kcal/mol
GGTCCTGGAAACAAGACC ((((.((....)).)))) | 36.2 °C | -32.1 kcal/mol
GATCGCAACTGCGATC ((((((....)))))) | 69.2 °C | -33.8 kcal/mol

Sequence | Tm [1] | folding enthalpy [2]
GCCGAAGAAATTCGGC ((((((....)))))) | 67.4 °C | -33.9 kcal/mol
GTACACGAAAGTGGGTAC ((((((....)))..))) | 37.4 °C | -14.9 kcal/mol
GCTTACGAAAGTAGTAGC ((((((....)))..))) | 34.8 °C | -27.9 kcal/mol
GCAGTACGAAAGTATGC (((.(((....)))))) | 48.4 °C | -31.3 kcal/mol
GCACGCGAAAGCGCCTGC ((((((....)))..))) | 37.1 °C | -9.69 kcal/mol
GGTTTCGAAAGAAAACC ((((((....))).))) | 46.4 °C | -25.7 kcal/mol
GTTATTGGAAACAATAGC (.(((((....))))).) | 33.4 °C | -18.9 kcal/mol
GATCGACGAAAGTCATC (((.(((....)))))) | 33.1 °C | -12.7 kcal/mol
GCCAGTGGAAACACCAGC ((..(((....)))..)) | 33.1 °C | -13.9 kcal/mol
GCTGATGGAAACGTTAGC (((.(.(....).).))) | 27.8 °C | -11.2 kcal/mol
GACCACGGAAACGTAGTC (((.(((....))).))) | 37 °C | -22.6 kcal/mol
GGGCATGGAAACGTGCTC (.(((.(....).))).) | 45 °C | -20.8 kcal/mol
GGCTCACGAAAGTGCGCC (((.(((....))).))) | 58.4 °C | -50.9 kcal/mol
GTATACCCGAAAGGGTAC (((..(((....)))))) | 32.4 °C | -8.81 kcal/mol
GCAGTGCGAAAGCAGTGC (((.(((....))).))) | 66.4 °C | -37.9 kcal/mol
GCTGATACGAAAGTAAGC (((..(((....)))))) | 33.9 °C | -14.4 kcal/mol
GCGGCGCGAAAGCGTAGC ((..(((....)))..)) | 65.8 °C | -26.1 kcal/mol
GAACCCGAAAGGGACTTC ((((((....)))..))) | 42.9 °C | -20.2 kcal/mol
GGCCTCGAAAGAGGCGCC ((((((....)))..))) | 66.5 °C | -6.36 kcal/mol
GCCAAAGGAAACCTTGGC (((((.(....).))))) | 48.1 °C | -29 kcal/mol
CGATCGGAAACGAGTTCG ((((((....)))..))) | 34.3 °C | -20.5 kcal/mol
GATCGTGCGAAAGCAATC (((..(((....)))))) | 23.5 °C | -6.96 kcal/mol
GTGGAAGGAAACCTCCAC (((((.(....).))))) | 44.1 °C | -34 kcal/mol

Sequence | Tm [1] | folding enthalpy [2]
GCCTGGCGAAAGCCCAGC ((..(((....)))..)) | 47.3 °C | -10.9 kcal/mol
GTATCACCGAAAGGTTAC (((..(((....)))))) | 25.8 °C | -8.26 kcal/mol
GACGGCGAAAGCCGTGTC ((((((....)))..))) | 63.9 °C | -9.28 kcal/mol
GCCCACGAAAGTGCCGGC ((((((....)))..))) | 46.6 °C | -16.1 kcal/mol
GCGAACGGAAACATCCGC (((.(.(....).).))) | 20.9 °C | -7.45 kcal/mol
GGTGTGGGAAACCACGTC (..((((....))))..) | 39.3 °C | -13 kcal/mol
GCTGGGCGAAAGCGCTGC ((.(.((....)).).)) | 60 °C | -31.7 kcal/mol
GATCGCACTTGCGATC ((((((....)))))) | 69.1 °C | -32.3 kcal/mol
GGTCTCGGAAACGAGGTC (..((((....))))..) | 38.2 °C | -15.9 kcal/mol
GCAGCTGGAAACGGTTGC (((.(.(....).).))) | 41.1 °C | -29.1 kcal/mol
GTCTACGGAAACGTAAAC ((.((((....)))).)) | 27.7 °C | -14.4 kcal/mol
GATGTCGGAAACGACACC (.(((((....))))).) | 40.4 °C | -11.4 kcal/mol
GATCGAACTATCGATC ((((((....)))))) | 50.3 °C | -43.8 kcal/mol
GTTGCAGGAAACTGTAGC (.(.(((....))).).) | 32.6 °C | -19.9 kcal/mol
GATCTGACAGCAGATC ((((((....)))))) | 44.7 °C | -28.6 kcal/mol
GTATGTCGAAAGACGTAC (((.(((....))).))) | 52.8 °C | -24.8 kcal/mol
GTATCCGAAAGGATCTAC ((((((....)))..))) | 39.1 °C | -13.7 kcal/mol
GTAGCCGAAAGGCGGTAC ((((((....)))..))) | 41.2 °C | -9.4 kcal/mol
GACCGCCGAAAGGCTGTC (((.(((....))).))) | 55.5 °C | -20.6 kcal/mol
GATCTCGTTAGAGATC ((((((....)))))) | 65.1 °C | -39.9 kcal/mol
GACTTGCGAAAGCACGTC (((.(((....))).))) | 52.4 °C | -23.3 kcal/mol
GCATTGGCGAAAGCCTGC (((..(((....)))))) | 44.3 °C | -15.1 kcal/mol
GTATTCGAAAGAAGTAC ((((((....))).))) | 24.9 °C | -8.84 kcal/mol
